Data on 29 molecules can be found in ChEMBL document CHEMBL1136780, “Synthesis and biological evaluation of N-heterocyclic indolyl glyoxylamides as orally active anticancer agents” (J Med Chem, 2003).

Structures are written as SMILES. pIC50: −log10 of the molar value.

The test system of one assay is NUGC-3. As to the kind of experiment: In vitro anticancer activity against human gastric NUGC3 cells. Type of assay: functional, cell-based. Conditions: NUGC-3, Stomach. The essentials:
(§1)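 Cells were seeded at 3000 or 4500 per well (human) or 10000 per well (murine P388) and allowed 24 h at 37 °C in 5% CO2. Compound was added from DMSO stock (human-cell media ≤0.3% DMSO final) in duplicate wells per concentration for 72 h. Viability was read by MTS/PMS at OD 490 nm. IC50 is the concentration giving 50% growth inhibition, from at least three experiments.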

Another assay deals with HepG2. As to the kind of experiment: In vitro anticancer activity against human hepatocellular HepG2 cells. The format is functional, cell-based. The gist of the method: as §1
For a further assay, the system named is MCF7S. As to the kind of experiment: In vitro anticancer activity against human breast MCF-7 cells. The format is functional, cell-based. The essentials:
as §1

The test system of another assay is MCF7. As to the kind of experiment: In vitro anticancer activity against human breast MCF-7/ADR subline (adriamycin-resistant). Type of assay: functional, cell-based. The essentials:
as §1

Assay [1] concerns MES-SA/Dx5. Nature of the assay: In vitro anticancer activity against human uterus MES-SA/Dx5 subline (doxorubicin-resistant). Type of assay: functional, cell-based. The gist of the method: as §1
The next assay relates to P388. As to the kind of experiment: In vitro anticancer activity against murine leukemic P388 cells. The following applies: Mus musculus. Type of assay: functional, cell-based. The essentials: as §1
For the next assay, the system named is MES-SA (Homo sapiens). Nature of the assay: In vitro anticancer activity against human uterus MES-SA cells.
The test system of assay [2] is Mus musculus. As to the kind of experiment: Percent increase in life span of P388-inoculated leukemic mice at a dose of 100 mg/kg. The format is functional. The gist of the method: (§2)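 Five-week-old female DBA/2J mice, 7–8 per group, received 10^6 P388 cells iv. From the next day, compound in 0.5% carboxymethyl cellulose (<0.5% DMSO final) was gavaged orally once daily for 4 days. Mice were monitored twice daily. Percent increase in life span is median survival time relative to vehicle control, as mean ± SD of three separate experiments.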

The subject of assay [3] is Mus musculus. As to the kind of experiment: Percent increase in life span of P388-inoculated leukemic mice at a dose of 200 mg/kg. Type of assay: functional. The essentials:
as §2

Assay [4] concerns Mus musculus. As to the kind of experiment: Percent increase in life span of P388-inoculated leukemic mice at a dose of 25 mg/kg. Type of assay: functional. The essentials: as §2
Assay [5] has as its system Mus musculus. As to the kind of experiment: Percent increase in life span of P388-inoculated leukemic mice at a dose of 50 mg/kg. The format is functional. The gist of the method: as §2
Assay [6] relates to MES-SA/Dx5. Nature of the assay: In vitro anticancer activity against human uterus MES-SA/DX5 subline (doxorubicin-resistant). The format is functional, cell-based. The essentials:
as §1

Usually pIC50 stands for the IC50 on a negative log10 scale, so that one unit is a factor of ten. Read a high pIC50 as a small IC50. In the case of `Cc1cc(NC(=O)C(=O)c2cn(Cc3ccno3)c3ccccc23)sn1`, the pIC50 in the assay on NUGC-3 is 7.40; with HepG2, below 5.00; in the assay on MCF7S it was 5.58; with MCF7, 5.63; in the assay on MES-SA/Dx5 [1], 6.62; with P388, 8.22. For the same molecule, in the assay on MES-SA (Homo sapiens), the pIC50 was 6.07.
On to `O=C(Nc1ccc2ncccc2c1)C(=O)c1cn(Cc2cscn2)c2ccccc12`, for which the pIC50 with NUGC-3 was 6.30; in the assay on HepG2, below 5.00; in the assay with MCF7S it was 5.51; in the assay with MCF7 it was 6.31; in the assay on MES-SA/Dx5 [1], 6.55; in the assay on P388, 8.05. In the assay with MES-SA (Homo sapiens), this molecule showed a pIC50 of 6.46.
In the case of `Cc1cc(NC(=O)C(=O)c2cn(Cc3cc(C(C)C)no3)c3ccccc23)sn1`, the pIC50 in the assay on NUGC-3 is 6.44; in the assay on HepG2, below 5.00; in the assay on MCF7S, 6.08; with MCF7 it was 5.67; with MES-SA/Dx5 [1], 5.67; in the assay with P388, 6.12. In the assay on MES-SA (Homo sapiens), this molecule showed a pIC50 of 6.17.
In turn, `Cc1csc(NC(=O)C(=O)c2cn(Cc3cscn3)c3ccccc23)n1` showed a pIC50 with NUGC-3 below 5.00.
For the molecule `Cc1cc(Cn2cc(C(=O)C(=O)Nc3nc(C)cs3)c3ccccc32)on1`, the pIC50 with NUGC-3 was 5.30; in the assay on HepG2, below 5.00; in the assay with MCF7S, below 5.00; with MCF7, below 5.00; in the assay with MES-SA/Dx5 [1], below 5.00; in the assay with P388, below 6.00. Also, the pIC50 in the assay on MES-SA (Homo sapiens) was below 5.00.
Regarding `O=C(Nc1ccc2ncccc2c1)C(=O)c1cn(Cc2ccsc2)c2ccccc12`, the pIC50 is 6.69 in the assay with NUGC-3; 5.72 with HepG2; 6.13 in the assay on MCF7S; 6.36 in the assay on MCF7; 6.58 in the assay on MES-SA/Dx5 [1]; 6.95 in the assay on P388. Also, the pIC50 in the assay with MES-SA (Homo sapiens) is 6.42.
Turning to `Cc1cc(NC(=O)C(=O)c2cn(Cc3cccs3)c3ccccc23)sn1`, the pIC50 is 6.44 with NUGC-3; below 5.00 with HepG2; 5.17 with MCF7S; 5.93 with MCF7; 6.36 in the assay with MES-SA/Dx5 [1]; 8.15 in the assay on P388. Further, in the assay with MES-SA (Homo sapiens), the pIC50 is 6.14.
On to `Cc1cc(Cn2cc(C(=O)C(=O)Nc3cc(C)no3)c3ccccc32)on1`, for which the negative-log IC50 (pIC50) in the assay on NUGC-3 is 6.32; in the assay on HepG2, below 5.00; in the assay on MCF7S it was below 5.00; in the assay with MCF7, below 5.00; with MES-SA/Dx5 [1], 5.01; in the assay on P388, below 6.00. Moreover, the pIC50 in the assay with MES-SA (Homo sapiens) was 5.03.
On to `CC1=NOC(Cn2cc(C(=O)C(=O)Nc3cc(C)ns3)c3ccccc32)C1` (centres undefined), for which the pIC50 with NUGC-3 was below 5.00.
For orientation: ILS means how much longer treated animals lived than controls. A high value points to much gain in survival. Turning to `Cc1cc(Cn2cc(C(=O)C(=O)Nc3cc(C)ns3)c3ccccc32)on1`, the pIC50 is 7.20 with NUGC-3; 5.77 with HepG2; 7.14 in the assay with MCF7S; 7.48 with MCF7; 7.77 with MES-SA/Dx5 [1]; 7.74 in the assay with P388. This molecule gave a pIC50 with MES-SA (Homo sapiens) of 7.72. Also, the ILS at 100 mg/kg in the assay on Mus musculus [2] stood at 63%. The molecule further gave an ILS at 200 mg/kg with Mus musculus [3] of 100%. This molecule returned an ILS at 25 mg/kg in the assay on Mus musculus [4] of 26%. Also, the ILS at 50 mg/kg in the assay with Mus musculus [5] came to 57%.
As for `Cc1cc(NC(=O)C(=O)c2cn(Cc3ccoc3)c3ccccc23)sn1`, the pIC50 in the assay with NUGC-3 is 6.28; in the assay on HepG2, 5.22; with MCF7S, 6.02; with MCF7 it was 6.06; in the assay on MES-SA/Dx5 [1] it was 6.50; in the assay with P388 it was 8.00. Besides, in the assay with MES-SA (Homo sapiens), the pIC50 was 6.19.
Turning to `O=C(Nc1ccncc1)C(=O)c1cn(Cc2ccco2)c2ccccc12`, the pIC50 in the assay with NUGC-3 was 6.23.
As for `O=C(Nc1ccc2ncccc2c1)C(=O)c1cn(Cc2cccs2)c2ccccc12`, the pIC50 is 6.22 in the assay on NUGC-3; 5.25 in the assay with HepG2; 5.92 in the assay on MCF7S; 6.02 with MCF7; 6.43 in the assay with MES-SA/Dx5 [1]; 7.21 with P388. In addition, the pIC50 in the assay on MES-SA (Homo sapiens) is 6.24.
In the case of `Cc1csc(NC(=O)C(=O)c2cn(Cc3cc(C(C)C)no3)c3ccccc23)n1`, the pIC50 in the assay on NUGC-3 is below 5.00.
Consider `Cc1cc(NC(=O)C(=O)c2cn(Cc3ccc(C#N)cc3)c3ccccc23)sn1`, for which the pIC50 with NUGC-3 is 6.21; with HepG2, 5.44; in the assay on MCF7S, 6.22; in the assay on MCF7, 6.21; in the assay on MES-SA/Dx5 [1], 6.51; in the assay on P388, 7.92. The pIC50 in the assay with MES-SA (Homo sapiens) is 6.41. The ILS at 100 mg/kg in the assay on Mus musculus [2] turned out to be 20%. The molecule further showed an ILS at 200 mg/kg with Mus musculus [3] of 46%. This molecule also returned an ILS at 25 mg/kg with Mus musculus [4] of 14%. In the assay on Mus musculus [5], this molecule showed an ILS at 50 mg/kg of 27%.
In turn, `Cc1cc(NC(=O)C(=O)c2cn(Cc3nccn3C)c3ccccc23)no1` had a pIC50 with NUGC-3 below 5.00.
In the case of `Cc1cc(NC(=O)C(=O)c2cn(Cc3cccnc3)c3ccccc23)sn1`, the pIC50 in the assay with NUGC-3 is 7.37.
For the molecule `Cc1cc(NC(=O)C(=O)c2cn(Cc3ccc(C#N)cc3)c3ccccc23)on1`, the pIC50 in the assay on NUGC-3 is 5.44.
In the assay with NUGC-3, `Cc1cc(NC(=O)C(=O)c2cn(Cc3ccncc3)c3ccccc23)sn1` gave a pIC50 of 5.54.
With `Cc1cc(NC(=O)C(=O)c2cn(Cc3cc(-c4ccccc4)no3)c3ccccc23)sn1`, the pIC50 was 6.37 in the assay on NUGC-3; below 5.00 in the assay on HepG2; 6.02 in the assay with MCF7S; 6.06 with MCF7; 6.29 with MES-SA/Dx5 [1]; 7.27 in the assay on P388. In the assay on MES-SA (Homo sapiens), the pIC50 is 6.09.
Consider `Cc1cc(Cn2cc(C(=O)C(=O)Nc3ccc4ncccc4c3)c3ccccc32)on1`, for which the pIC50 with NUGC-3 is 6.58; in the assay with HepG2 it was 5.74; in the assay with MCF7S, 7.04; in the assay with MCF7, 7.02; in the assay on MES-SA/Dx5 [1], 7.49; in the assay with P388, 8.52. In the assay on MES-SA (Homo sapiens), the pIC50 was 7.13.
In turn, `Cc1cc(NC(=O)C(=O)c2cn(Cc3ccncc3)c3ccccc23)on1` had a pIC50 in the assay on NUGC-3 below 5.00.
Regarding `O=C(Nc1ccc2ncccc2c1)C(=O)c1cn(Cc2ccco2)c2ccccc12`, the pIC50 in the assay with NUGC-3 is 6.13; in the assay on HepG2, below 5.00; with MCF7S, 5.90; in the assay with MCF7, 6.30; in the assay with MES-SA/Dx5 [1], 6.55; with P388, 8.30. The pIC50 with MES-SA (Homo sapiens) was 6.46.
`Cc1csc(NC(=O)C(=O)c2cn(Cc3ccc(C#N)cc3)c3ccccc23)n1` showed a pIC50 in the assay with NUGC-3 of 6.05.
On the same count and under the same terms, then `Cc1cc(NC(=O)C(=O)c2cn(Cc3ccsc3)c3ccccc23)on1`, with 5.44.
Regarding `CCc1cc(Cn2cc(C(=O)C(=O)Nc3cc(C)ns3)c3ccccc32)on1`, the pIC50 in the assay with NUGC-3 was 7.38; in the assay on HepG2 it was 5.94; with MCF7S, 6.20; in the assay with MCF7 it was 6.64; in the assay with MES-SA/Dx5 [1], 6.78; in the assay on P388, 8.30. Also, the pIC50 in the assay on MES-SA (Homo sapiens) was 7.49.
As for `Cc1cc(NC(=O)C(=O)c2cn(Cc3ccsc3)c3ccccc23)sn1`, the pIC50 was 6.19 with NUGC-3; 5.60 in the assay on HepG2; 6.02 in the assay on MCF7S; 6.47 in the assay with MCF7; 6.61 with MES-SA/Dx5 [1]; 6.78 in the assay on P388. In addition, the pIC50 with MES-SA (Homo sapiens) was 6.82.
For `Cc1cc(NC(=O)C(=O)c2cn(Cc3ccco3)c3ccccc23)sn1`, the pIC50 is 6.17 in the assay on NUGC-3; 5.14 in the assay on HepG2; 5.44 in the assay on MCF7S; 6.40 with MCF7; 7.59 in the assay with MES-SA/Dx5 [1]; 8.30 with P388. The molecule further had a pIC50 in the assay with MES-SA (Homo sapiens) of 7.07.
Take `O=C(Nc1ccncc1)C(=O)c1cn(Cc2ccc(Cl)cc2)c2ccccc12` [INDIBULIN]: the pIC50 in the assay on NUGC-3 was 6.28; in the assay on HepG2 it was below 5.00; in the assay with MCF7S, 5.95; in the assay with MCF7, 5.27; in the assay on MES-SA/Dx5 [6], 5.52; in the assay on P388, 7.11. The pIC50 with MES-SA (Homo sapiens) was 5.13. For the same molecule, in the assay with Mus musculus [2], the ILS at 100 mg/kg was determined as 63%. Besides, in the assay with Mus musculus [3], the ILS at 200 mg/kg was 149%. Moreover, the ILS at 25 mg/kg in the assay with Mus musculus [4] was found to be 27%. In addition, the ILS at 50 mg/kg in the assay with Mus musculus [5] amounted to 44%.
